According to publication PMC8733272 (iScience, 2021):
Changes are numbered by the printed parent chain. “Also recorded” adds a separate entry of the source.

Key:
[1] = target: Human MDR1 efflux transporter (MDCK-MDR1 cells) (Homo sapiens, UniProt P08183); assay: MDCK-MDR1 bidirectional permeability / efflux; format: in vitro ADME; conditions: average of inward and outward permeability
Procedure, shortened: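 MDCK-MDR1 cells were seeded at 0.28×10^6 cells/mL on the apical side of transwell inserts and grown 7 days, with two media changes. Monolayers were rinsed in HBSS/1% HEPES pH 7.4. 1 μM test compound was added to the donor side (A>B and B>A); receivers held buffer with 1% BSA. Plates were shaken 2 h at 37°C. Donor was sampled at 0 and 120 min, receiver at 2 h, and quenched with acetonitrile plus internal standard for LC-MS/MS. Post-assay TEER had to exceed 430 ohm∗cm2. Papp = (dQ/dt)(1/C0)(1/A); ER = Papp B>A / Papp A>B.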

[2] = target: T1, WT-Parkin (Homo sapiens, UniProt O60260); assay: Parkin autoubiquitination by Western blot; format: biochemical; conditions: 5 min reaction at 37°C
T1 sequence (O60260 1-465): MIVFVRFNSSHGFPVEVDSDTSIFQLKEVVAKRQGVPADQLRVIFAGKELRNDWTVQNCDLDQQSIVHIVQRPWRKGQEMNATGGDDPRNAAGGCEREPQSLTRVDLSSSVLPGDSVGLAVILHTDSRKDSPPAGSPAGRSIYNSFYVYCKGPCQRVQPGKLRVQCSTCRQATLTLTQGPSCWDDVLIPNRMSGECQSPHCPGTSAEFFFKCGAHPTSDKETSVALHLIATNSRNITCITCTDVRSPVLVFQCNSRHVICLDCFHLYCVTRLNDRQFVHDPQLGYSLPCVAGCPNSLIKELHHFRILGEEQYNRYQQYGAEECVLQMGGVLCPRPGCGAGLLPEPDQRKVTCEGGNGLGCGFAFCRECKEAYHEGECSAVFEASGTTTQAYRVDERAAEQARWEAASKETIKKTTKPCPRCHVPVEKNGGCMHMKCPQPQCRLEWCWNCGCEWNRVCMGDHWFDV
Procedure, shortened: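 Untagged WT-Parkin was pre-incubated 30 min at 37°C with E1, E2 and test compound; the 2X mix held 40 nM E1, 800 nM E2 and 100 nM Parkin. Then 2X substrate mix was added (760 nM fluorescein-Ub, 50 μM ubiquitin, 10 μM pUb, 2 mM ATP) in HEPES pH 7.4 buffer with 1% DMSO, in 40 μL. Stopped after 5 min with SDS sample buffer; polyubiquitin smears were read by Western blot.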

[3] = target: T2, WT-Parkin (substrate His-Miro1 186-591) (Homo sapiens, UniProt O60260); assay: Miro1 ubiquitination assay by Western blot; format: biochemical; conditions: His-Miro1 (186-591) substrate
T2 sequence (O60260 1-465): T1 sequence (O60260 1-465)
Procedure, shortened: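 Run as the TR-FRET reaction with untagged WT-Parkin. Test compound was pre-incubated 30 min with E1, E2, Parkin and His-Miro1 186-591 (250 nM final); the 2X mix held 40 nM E1, 800 nM E2 and 100 nM Parkin. After 20 min the reaction was stopped in SDS sample buffer, then run on 4–12% bis-tris SDS-PAGE, PVDF transfer and IR-dye secondary imaging.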

[4] = target: T3, N-terminally tagged WT-Parkin (Homo sapiens, UniProt O60260); assay: In vitro ubiquitin vinyl sulfone; format: biochemical; conditions: 3 μM pUb, 2 h
T3 sequence (O60260 1-465): T1 sequence (O60260 1-465)
Procedure, shortened: (§1)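 Tagged Parkin (WT or W403A), 2 μM, incubated with 10 μM Ub-VS and 3 μM pUb. Test compound at 0, 0.09, 0.27, 0.8, 2.5, 7.4, 22.2, 66.7 and 200 μM. Buffer: 50 mM HEPES, 150 mM NaCl, 1 mM TCEP, pH 8.0. Final DMSO 2% (v/v).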

[5] = target: T4, N-terminally tagged W403A-Parkin (Homo sapiens, UniProt O60260, W403A); assay: In vitro ubiquitin vinyl sulfone; format: biochemical; conditions: 3 μM pUb, 1 h
T4 sequence (O60260 1-465 W403A): T1 sequence (O60260 1-465) with W403A
Procedure, shortened: as §1

[6] = target: T5, N-terminally tagged C431S-Parkin (Homo sapiens, UniProt O60260, C431S); assay: In vitro ubiquitin vinyl sulfone; format: biochemical; conditions: 200 μM compound, range of pUb concentrations
T5 sequence (O60260 1-465 C431S): T1 sequence (O60260 1-465) with C431S

[7] = target: T6, pParkin (Homo sapiens, UniProt O60260); assay: TR-FRET autoubiquitination assay with phospho-Parkin without pUb; format: biochemical; conditions: TR-FRET ratio, no pUb
T6 sequence (O60260 1-465): T1 sequence (O60260 1-465)

[8] = tested on: GFP-Parkin expressing HeLa cells; assay: Parkin translocation assay; format: cell-based
Procedure, shortened: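 HeLa cells stably expressing GFP-Parkin (lentiviral, blasticidin-selected, FACS-sorted for matched GFP) were seeded at 1.6×10^4 cells/well and recovered 24 h. Nuclei were Hoechst-stained 30 min. Cells were pre-treated 1 h with test compound, then given 20 μM CCCP. Live imaging every 10 min for 3 h at 20x, 37°C, 5% CO2, with 9 fields in each of 4 replicate wells.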

[9] = tested on: SH-SY5Y cells expressing the MitoQC construct; assay: MitoQC mitophagy assay; format: cell-based; conditions: 1 h pre-incubation, Antimycin + Oligomycin
Procedure, shortened: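 SH-SY5Y cells carrying MitoQC were seeded at 1.6×10^4 cells/well on attachment factor and recovered 72 h. Cells were pre-treated 1 h with test compound, then given 5 μM Antimycin + 10 μM Oligomycin or DMSO for 8 h unless stated otherwise. Fixed in 2% PFA on ice 30 min, DAPI-stained, and imaged at 64x (25 fields, 4 replicate wells). mCherry puncta (mitolysosomes) were counted.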

Sequence of Human MDR1 efflux transporter (MDCK-MDR1 cells) (P08183 whole entry): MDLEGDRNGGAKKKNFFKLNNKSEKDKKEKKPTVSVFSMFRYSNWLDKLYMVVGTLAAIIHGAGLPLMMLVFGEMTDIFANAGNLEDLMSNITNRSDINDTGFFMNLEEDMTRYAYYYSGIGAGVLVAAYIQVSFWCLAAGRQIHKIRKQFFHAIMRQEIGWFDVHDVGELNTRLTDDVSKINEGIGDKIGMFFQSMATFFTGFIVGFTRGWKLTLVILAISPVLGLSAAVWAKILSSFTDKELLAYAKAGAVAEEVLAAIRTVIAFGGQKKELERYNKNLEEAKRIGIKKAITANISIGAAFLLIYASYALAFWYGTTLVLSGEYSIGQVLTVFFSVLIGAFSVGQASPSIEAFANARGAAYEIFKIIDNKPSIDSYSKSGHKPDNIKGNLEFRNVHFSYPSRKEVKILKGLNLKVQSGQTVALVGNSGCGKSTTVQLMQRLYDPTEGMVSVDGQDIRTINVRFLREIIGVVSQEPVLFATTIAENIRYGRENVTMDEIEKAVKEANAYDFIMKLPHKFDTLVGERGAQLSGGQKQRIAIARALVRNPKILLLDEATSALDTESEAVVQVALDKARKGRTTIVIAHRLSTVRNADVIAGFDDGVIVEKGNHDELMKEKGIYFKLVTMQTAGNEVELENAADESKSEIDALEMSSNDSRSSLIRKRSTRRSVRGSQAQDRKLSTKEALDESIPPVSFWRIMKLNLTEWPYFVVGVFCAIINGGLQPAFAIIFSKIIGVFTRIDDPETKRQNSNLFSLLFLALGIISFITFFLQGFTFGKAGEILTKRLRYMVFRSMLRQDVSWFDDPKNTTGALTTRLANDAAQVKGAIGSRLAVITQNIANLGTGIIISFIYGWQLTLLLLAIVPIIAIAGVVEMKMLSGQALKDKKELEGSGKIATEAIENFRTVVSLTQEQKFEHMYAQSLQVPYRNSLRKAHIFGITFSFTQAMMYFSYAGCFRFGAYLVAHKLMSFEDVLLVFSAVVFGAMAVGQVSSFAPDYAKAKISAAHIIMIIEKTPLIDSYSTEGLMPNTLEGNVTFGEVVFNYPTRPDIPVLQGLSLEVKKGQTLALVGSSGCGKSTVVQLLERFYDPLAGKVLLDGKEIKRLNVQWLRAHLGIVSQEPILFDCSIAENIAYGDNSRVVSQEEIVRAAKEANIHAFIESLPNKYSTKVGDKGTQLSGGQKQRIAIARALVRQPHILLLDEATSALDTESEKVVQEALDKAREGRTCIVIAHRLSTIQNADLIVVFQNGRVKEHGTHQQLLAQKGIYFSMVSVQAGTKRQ

## CO[C@H](C(=O)N1Cc2c(-c3ccc(C(=O)N4CCCc5ccccc54)cc3)cnn2C[C@H]1C(C)C)c1cnn(C)c1 (single isomer, unassigned) [BIO-2007817]
[1]
  MDR1-MDCK avg (average of Papp AB/BA): 19.8 ×10⁻⁶ cm/s
[2]
  Parkin autoubiquitination by Western blot: stimulated Parkin autoubiquitination as measured by Western blots in a concentration-dependent manner
[3]
  Miro1 ubiquitination by Western blot: able to induce the appearance of monoubiquitinated forms of Miro1
[4]; no E1, E2 or ATP
  Ub-VS charging of WT-Parkin: induced the appearance of slower-migrating Parkin species in a concentration-dependent manner
[4]; WT-Parkin
  concentration above which maximal efficacy is approached in Ub-VS charging: above 20 μM
[5]
  Ub-VS charging of W403A-Parkin: further stimulated exposure of the active-site C431
[6]
  Ub-VS charging of C431S-Parkin: not responsive; also recorded: no activity
[7]
  activation of phospho-Parkin in the absence of pUb: can act as an agonist for activated phospho-Parkin even in the absence of pUb
[8]; HeLa cells with and without valspodar (MDR1 inhibitor)
  effect on Parkin translocation rate in the presence of valspodar: No change in Parkin translocation rate
[8]; eGFP-WT-Parkin HeLa, 1 h pretreatment, then CCCP
  effect on rate of Parkin translocation to mitochondria: did not significantly change the rate of translocation of Parkin; also recorded: not able to promote Parkin translocation to depolarized mitochondria in HeLa cells
[9]
  effect on mitophagy, MitoQC: nor promote mitophagy in MitoQC SH-SY5Y cell lines
